Assay outcomes: PubChem, several laboratories
SENP6 block: inhibitors of human SENP6 protease; AID 2599; inhibition, % at 10 µM; Q9GZR1; Recombinant SENP6 catalytic domain, aminoluciferin luminescence; 1.8% of 330,000 active;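 active = inhibition above about 50% at the single tested dose, limit read from the data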
Target sequence (Q9GZR1 628-1112 limits assumed): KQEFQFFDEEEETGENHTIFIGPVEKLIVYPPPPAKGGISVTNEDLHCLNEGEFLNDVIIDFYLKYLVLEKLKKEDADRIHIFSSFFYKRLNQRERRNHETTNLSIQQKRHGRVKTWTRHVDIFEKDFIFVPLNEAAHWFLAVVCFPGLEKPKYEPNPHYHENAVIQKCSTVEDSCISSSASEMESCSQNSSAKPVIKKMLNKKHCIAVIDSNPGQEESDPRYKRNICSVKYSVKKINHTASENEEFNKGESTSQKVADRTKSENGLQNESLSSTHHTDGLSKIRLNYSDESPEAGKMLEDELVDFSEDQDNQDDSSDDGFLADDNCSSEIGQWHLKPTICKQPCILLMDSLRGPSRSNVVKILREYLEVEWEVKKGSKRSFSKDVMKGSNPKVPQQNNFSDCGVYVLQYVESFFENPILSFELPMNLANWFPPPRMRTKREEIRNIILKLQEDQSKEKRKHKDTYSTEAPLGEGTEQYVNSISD
SENP8 block-1: SENP8 protease inhibition; Q96LD8; purified SENP8, Z-RLRGG-aminoluciferin cleavage, luminescence; inhibition, % at 10 µM; 1.2% of 330,000 active; in the data active = inhibition above about 50%
SENP1 inh: blocks the human SENP1 SUMO protease catalytic domain; recombinant SENP1 catalytic domain, CyPet-SUMO1-YPet FRET cleavage; inhibition, % at 10 µM; 0.21% of 360,000 active;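 active = inhibition at least 30% at 10 µM, raw YFP signal under a set limit, fluorescence ratio 0.5 to 1.5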
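system = hSENP1 catalytic domain, recombinant | reagent = SFCypet-SUMO1-SFYpet substrate at 25 nM | doses = one dose per compound, 10 µM, 0.5% DMSO | incubation = enzyme reaction for 50 min at room temperature, dark | measured by = FRET, CFP and YFP emission | controls = no-enzyme low, enzyme-DMSO high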
SENP8 block-2: blocks human SENP8 cleavage of Nedd8 substrate; inhibition, % at 20 µM; 0.64% of 360,000 active; recombinant SENP8, Nedd8 substrate fluorescence; in the data active = inhibition mostly above about 40%, no sharp cut-off; inactive = mostly below about 27%
Platelet DG rel: platelet dense granule release activity | 0.22% of 300,000 active | AID 1663 | human platelet-rich plasma, SFLLRN dense granule ATP release, luminescence | inhibition, %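 (compounds screened at 7.5 µM in platelet-rich plasma)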;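 active = mean replicate score, as percent of positive control, at or above 50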
SENP7 inh: inhibitors of human SENP7 protease. Q9BQF6. recombinant SENP7, Z-RLRGG-aminoluciferin luminescence, 40 min. inhibition, % at 5 µM. 1.5% of 330,000 active;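 active = inhibition above about 50% at the single test dose, limit read from the data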
SENP8 conf: SENP8 (human) inhibition, single concentration confirmation; shares compounds with SENP8 block-2; purified SENP8, Nedd8-AMC/pro-Nedd8 cleavage fluorescence, 30 min; inhibition, % at 25 µM; 15% of 1,400 active; AID 624319; in the data active = inhibition mostly above about 39%, no sharp cut-off; inactive = mostly below about 34%
Large screens that a line does not name were inactive (follow-up assays come after a bar, where shown). Only some compounds are listed: those with a hit (about 2.6% of all), similar ones and a draw of the others.

CC(C)CC(=O)[C@@H](O)Cc1ccc(O)cc1	none (no result: SENP6 block, SENP8 block-1, Platelet DG rel, SENP7 inh)
CN(C)c1cccc2c1c(NC(=O)c1ccc(F)cc1)nn2C	SENP8 block-2 55 | SENP8 conf inactive
Oc1nc(Nc2ccc(F)cc2)sc1/C=C1\C=Nc2ccccc21	none
C=CCC(C(=O)OC)(C(=O)OC)c1ccc([N+](=O)[O-])cc1[N+](=O)[O-]	SENP8 block-2 42 | SENP8 conf inactive
O=C(Nc1ccc(Cl)cc1)c1ccc(CN2CCc3ccccc3C2)cc1	SENP8 block-2 47 | SENP8 conf inactive
CC(Nc1cc(N2CCCC2)ccc1[N+](=O)[O-])c1ccccc1 (stereo not given)	SENP8 block-2 45 (no result: Platelet DG rel) | SENP8 conf inactive
O=C1C2CCCCC2C(=O)N1c1ccc(NC2CCN(Cc3ccccc3)CC2)c([N+](=O)[O-])c1 (stereo not given)	SENP8 block-2 44 | SENP8 conf inactive
CCOC(=O)/C(=C\c1ccc([N+](=O)[O-])o1)NC(=O)c1ccccc1	SENP8 block-2 42 | SENP8 conf inactive
CC(=O)Nc1ccc(S(=O)(=O)N2CCN(C(=O)CCC3CCCC3)CC2)cc1	SENP8 block-2 46 | SENP8 conf inactive
Cc1cc(C)c(NC(=O)c2ccc(CN3CCc4ccccc4C3)cc2)c(C)c1	SENP8 block-2 45 | SENP8 conf inactive
COc1ccc(NC(=O)Nc2ccc(N3CCOCC3)c3nonc23)c(OC)c1	SENP8 block-2 44 | SENP8 conf inactive
Cc1onc(-c2ccccc2)c1C(=O)NC(=S)NNC(=O)c1cc(-c2ccc(F)cc2)n[nH]1	none
CCOc1ccc(Nc2nc(N)c([N+](=O)[O-])c(N3CCN(C)CC3)n2)cc1	SENP8 block-2 47 | SENP8 conf inactive
O=[N+]([O-])c1c(Nc2ccc(O)cc2)cc(N2CCOCC2)c2nonc12	SENP8 block-2 49 | SENP8 conf inactive
O=C1CC(N2CCOCC2)=NN1c1ccc([N+](=O)[O-])cc1	SENP8 block-2 76 | SENP8 conf 46
O=[N+]([O-])c1ccc(CNc2ccc(F)cc2)s1	none
O=C(Nc1ccc(N2CCCC2)cc1)c1ccc([N+](=O)[O-])cc1Cl	SENP8 block-2 42.8 | SENP8 conf inactive
COc1ccc(CNC(=S)Nc2cccc(OC)c2)cc1	none
COc1cc(/C=C2\SC(=O)N(Cc3ccc(F)cc3)C2=O)cc([N+](=O)[O-])c1O	SENP8 block-2 40.5 | SENP8 conf inactive
O=C(O)c1cc(NC(=O)c2cccc(F)c2)cc(NC(=O)c2cccc(F)c2)c1	none
O=C1OCCN1c1c(-c2ccccc2)c(N2CCOCC2)nc2ccccc12	none
COc1ccc(OC)c(Cc2nnc(CCC(=O)N3CCCCC3c3nccs3)o2)c1 (stereo not given)	none
O=C(CSc1nnc(-c2ccco2)c(-c2ccco2)n1)Nc1ccccc1	none
N#CC1=C(N)Oc2n[nH]c(-c3cccs3)c2C1c1cccs1 (stereo not given)	SENP8 block-2 59 | SENP8 conf inactive
COc1ccc(N2Nc3n[nH]c(N)c3N2)cc1	SENP8 block-2 50.8 | SENP8 conf inactive
C[n+]1cccc2cccc([O-])c21	SENP8 block-2 96 (no result: SENP6 block, SENP8 block-1, Platelet DG rel, SENP7 inh) | SENP8 conf 58
O=C(NCC1CCCCC1)c1[nH]c(C(F)(F)F)nc1-c1ccccc1	none (no result: SENP6 block, SENP8 block-1, Platelet DG rel, SENP7 inh)
Nc1cn(C2OC(CO)C(O)C2O)c(=O)[nH]c1=O (stereo not given)	none
O=C(C1CCCCC1)N1CCCc2ccccc21	none
COc1ccc(Cl)cc1Nc1nc(-c2sc(NC(=O)c3ccccc3)nc2C)cs1	none (no result: SENP1 inh, SENP8 block-2)
O=C(CSc1nccc(=O)[nH]1)Nc1ccc(N2CCOCC2)cc1	none
O=C(CCNC(=O)C1CCN(S(=O)(=O)c2ccc(F)cc2)CC1)NCc1cccc(Cl)c1	none
O=C(CNc1ccc2c(c1)OCO2)N/N=C\c1ccccc1Cl	SENP8 block-2 61 | SENP8 conf inactive
O=C1c2ccc3c4c(ccc(c24)C(=O)N1NC(=O)C(F)(F)F)CC3	none
O=C1c2ccc3c4c(ccc(c24)C(=O)N1c1cccc(O)c1)C(=O)N(c1cccc(O)c1)C3=O	SENP8 block-2 46 | SENP8 conf inactive
